High-throughput results: PubChem, Sanford-Burnham Center for Chemical Genomics
Compounds with a hit are over-represented: about 3.9% of the library has one in this group of screens.
tim10-1 inh = growth inhibitors of tim10-1 mutant yeast | S. cerevisiae tim10-1 ts strain growth, BacTiter-Glo, 24 h | AID 463190 | actives 2.2% (n = 330,000) | inhibition, % at 20 µM;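 active = inhibition of at least 40%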;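 note: mutant grown at 25 °C; 0% = DMSO wells with yeast and 100% = wells holding no yeast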
CHOP UPR activ = apoptotic UPR (CHOP) activation; activation, % at 10 µM; CHO-CHOP luciferase reporter, luminescence; percent of tunicamycin response over DMSO baseline; AID 449763; actives 0.34% (n = 330,000);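 active = at 10 µM dose, activation of 40% or more, normalized to positive control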;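 note: 100% = tunicamycin at 10 µg/mL and 0% = DMSO alone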
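System: CHO-CHOP luciferase reporter cell line | Buffer or medium: F12 medium containing 10% fetal bovine serum | Doses: One dose, 10 µM in 0.5% DMSO | Times: 6 h compound exposure at 37 °C after overnight seeding | Signal: Luciferase luminescence | Read-out: % activation vs tunicamycin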
UPR XBP1 act = activators of adaptive arm of unfolded protein response (XBP1). CHO-XBP1 luciferase reporter, IRE1-XBP1 UPR activation, luminescence; percent of tunicamycin response, DMSO as zero. activation, % at 20 µM. actives 0.33% (n = 330,000). AID 463104;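 active = versus positive control, 20 µM dose yields 30% or more activation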;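 note: 100% = tunicamycin at 10 µg/mL and 0% = DMSO only wells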
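assay system = CHO-XBP1 luciferase reporter cells | amount = 1000 cells/well | buffer or medium = F12 plus 10% FBS | compound dosing = single point, 20 µM final compound, 1% DMSO | incubation = 16-18 h cell attachment at 37 °C, then 6 h compound exposure | detection = Steady-Glo luminescence read | controls = tunicamycin 10 µg/mL and vehicle-only wells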
TIM10 inh = growth inhibitors of TIM10 yeast strain | S. cerevisiae TIM10 strain growth, BacTiter-Glo luminescence, 24 h | inhibition, % at 10 µM | actives 1.4% (n = 330,000);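 active = inhibition of 40% or more at the single tested concentration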;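 note: wild-type TIM10 isogenic control strain grown at permissive 25 °C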
tim23-1 inh = inhibits growth of tim23-1 mutant yeast | inhibition, % at 20 µM | AID 463212 | S. cerevisiae tim23-1 growth, BacTiter-Glo luminescence, 24 h | actives 1.3% (n = 330,000);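 active = growth inhibition of the mutant yeast at or above 50%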;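 note: temperature-sensitive mutant grown at 25 °C; plate controls were DMSO-treated mutant yeast for no effect and medium wells lacking yeast for full effect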
TIM10 conf = TIM10 yeast growth inhibition, confirmed; AID 463215; shares compounds with TIM10 inh; S. cerevisiae tim10 strain growth, BacTiter-Glo luminescence, 24 h; actives 63% (n = 4,600); inhibition, % at 10 µM;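 active = inhibition of yeast growth at or above a set limit in either of two replicates at 10 µM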;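 note: this counterscreen used the strain with wild-type TIM10; 0% = yeast with DMSO and 100% = medium wells lacking yeast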
tim23-1 confirm = confirmation of tim23-1 mutant yeast growth inhibitors; shares compounds with tim23-1 inh; S. cerevisiae tim23-1 growth, BacTiter-Glo luminescence, 24 h; inhibition, % at 20 µM; actives 83% (n = 4,400);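 active = inhibition above about 39% in either of two replicate wells at 20 µM, limit read from the data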;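 note: temperature-sensitive tim23-1 mutant grown at 25 °C; 0% = DMSO wells with yeast and 100% = medium wells without yeast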
The depositor's hits bear a star; · = no result given.

SMILES	tim10-1 inh	CHOP UPR activ	UPR XBP1 act	TIM10 inh	tim23-1 inh	TIM10 conf	tim23-1 confirm
CCCc1ccc(O)c(N=Cc2cc(Br)cc(OCC)c2O)c1	37.4	-0.1	-1.6	43.1*	56.5*	32.9*	74.3*
O=C(NC(=S)Nc1ccc(O)cc1)C1CCCC1	38.0	3.8	3.5	43.6*	54.5*	33.3*	54.5*
COc1ccccc1[C@@]1(C)ON(c2ccccc2C(F)(F)F)C1=O	-98.2	22.3	-7.7	65.2*	63.1*	54.6*	-93.3
CC1=C(C)/C(=N/OC(=O)c2cccc([N+](=O)[O-])c2)C=CC1=O	39.7	15.8	-3.9	40.7*	61.7*	19.2	85.8*
COc1ccc(C(=O)N2CCOC2CNC(=O)C(=O)NCCc2ccccc2OC)cc1 (centres undefined)	15.7	-2.0	-3.1	3.1	14.6	·	·
O=C(CN1C(=O)c2cccc([N+](=O)[O-])c2C1=O)N1CCN(S(=O)(=O)c2ccccc2)CC1	-2.3	-1.4	4.5	3.8	-14.3	·	·
CCn1c(=O)n(CC(=O)NCC2CCCO2)c(=O)c2c3c(sc21)COC(C)(C)C3 (centres undefined)	20.0	1.4	-2.0	-2.3	11.6	·	·
CN(c1ccccc1)S(=O)(=O)c1cccc(NS(=O)(=O)c2cccc(C(=O)O)c2)c1	21.9	-0.5	1.5	11.3	11.2	·	·
Sc1nnc(-c2ccc(Cl)cc2)n1Cc1ccccc1	15.6	0.4	-1.8	18.3	20.9	·	·
CCN1C(=O)/C(=C\c2ccncc2)SC1=S	25.9	-1.0	-0.5	51.5*	68.0*	39.2*	14.8
COCCCNc1nc(-c2ccncc2)nc2ccccc12	32.5	0.6	-1.4	30.6	10.8	·	·
O=C(COC(=O)C1CCC(N2C(=O)C3C4CCC(C4)C3C2=O)CC1)c1ccc(F)cc1 (centres undefined)	14.3	0.2	-3.9	25.3	23.9	·	·
Cc1nn2c(-c3ccc(S(=O)(=O)N4CCN(C)CC4)o3)nnc2c2ccccc12	9.8	2.8	4.7	9.6	-0.8	·	·
COc1ccc(/C=C/c2c(-c3ccc(OC)cc3)oc(=O)c3cc(OC)c(OC)cc23)cc1	9.8	-0.1	3.9	4.0	16.4	·	·
COc1cccc(C(=O)Nc2ccc(-n3nncc3C(C)(C)C)cc2)c1	34.0	-0.4	-3.9	22.4	31.0	·	·
COn1c2c(c3c4no[n+]([O-])c4ccc31)CCCC2	26.0	-1.1	0.5	13.0	10.9	·	·
N/C(Cc1ccc(Cl)cc1)=N\OC(=O)Cc1ccc([N+](=O)[O-])cc1	37.8	2.3	-2.1	77.3*	55.2*	-5.9	72.2*
CCCCC(=O)Nc1cccc2c1C(=O)N(c1ccccc1)C2=O	32.0	-1.1	-0.4	43.3*	50.2*	39.8*	51.7*
O=C(Oc1ccc2c(=O)c(Oc3ccc4ccccc4c3)coc2c1)c1ccco1	25.9	-0.6	-1.9	39.9	22.2	·	·
Cc1cccnc1NC(=S)NC(=O)c1oc2ccccc2c1C	25.1	9.6	3.5	7.9	6.5	·	·
Cc1cc(NC(=O)c2ccccc2)cc(NC(=O)c2ccccc2)c1C	2.2	1.3	-0.2	0.5	2.4	·	·
CCC(C)[C@H]1COCCS(=O)(=O)N1Cc1ccc(Br)cc1 (some centres undefined)	22.8	-0.5	5.0	17.9	29.5	·	·
N#C/C(=C/c1cccc([N+](=O)[O-])c1)C(=O)Nc1ccccc1O	32.1	-0.7	2.2	41.8*	73.1*	40.0*	57.0*
CC1C(=O)N2CCCc3cc(NC(=O)c4ccccc4C(F)(F)F)cc1c32 (centres undefined)	8.4	-1.9	-2.0	-2.3	1.1	·	·
O=C(Nc1ccc2c(c1)OCCO2)c1ccccc1F	36.4	-1.9	-3.4	37.3	65.8*	·	40.5*
SMILES	tim10-1 inh	CHOP UPR activ	UPR XBP1 act	TIM10 inh	tim23-1 inh	TIM10 conf	tim23-1 confirm
CC1CC(C)CN(C(=S)Nc2ccc(SC(F)F)cc2)C1 (centres undefined)	34.0	0.9	-1.1	52.4*	54.2*	-1.9	52.4*
O=C(CCl)Nc1cccc(-c2cnc3ccccc3n2)c1	34.2	-0.7	-3.8	40.4*	63.3*	0.5	40.4*
O=C(Nc1cccc(C(F)(F)F)c1)C1CCN(S(=O)(=O)c2cccnc2)CC1	-6.2	1.0	-3.0	-2.9	5.6	·	·
O=C1/C(=C/c2ccncc2)SC(=S)N1C1CCCCC1	35.8	-2.2	0.6	50.1*	50.8*	-7.8	38.6*
COc1ccc2cc(CN(Cc3ccco3)Cc3nnnn3C3CCCCC3)c(=O)[nH]c2c1	34.0	0.6	-2.7	40.9*	59.1*	18.4	60.2*
CCOc1cc(/C=C\[N+](=O)[O-])ccc1OCC(=O)Nc1ccccc1C	13.1	-11.4	-6.4	55.7*	57.5*	12.6	77.7*
O=C(c1cccc(-n2cccc2)c1)N1CCN(S(=O)(=O)c2ccccc2Br)CC1	29.5	9.7	-2.2	22.8	29.2	·	·
COc1ccc(Cl)cc1C(=O)O/N=C(\N)c1ccc(Cl)cc1	28.6	2.9	-1.0	79.2*	88.8*	83.3*	43.8*
COc1ccc(OC)c(C(=O)NC(CC(N)=O)c2ccc(N3CCN(c4ccc(F)cc4)CC3)c([N+](=O)[O-])c2)c1 (centres undefined)	6.8	0.0	-0.7	9.4	27.4	·	·
O=C(Nc1ccc(Oc2cccc3ccccc23)cc1)c1ccco1	12.7	1.4	-1.8	40.0*	58.4*	25.4	76.8*
COc1ccc(CCNc2oc(-c3ccc(C)cc3)nc2C#N)cc1OC	18.5	0.8	-2.0	53.1*	55.2*	60.8*	75.8*
O=c1c(Cl)c(NCc2ccccc2Cl)cnn1C12CC3CC(CC(C3)C1)C2	6.2	2.9	-0.1	41.5*	52.0*	27.4	55.2*
Oc1ccccc1-c1cc(-c2ccccc2)n[nH]1	-8.9	4.4	1.8	18.3	71.5*	·	60.0*
[N-]=[N+]=NC[C@H](Cc1ccccc1)N1CC[C@@H](NC(=O)OCc2ccccc2)CCC1=O	12.7	1.2	-1.6	-0.9	14.1	·	·
O=C(/C=C/c1ccc(Cl)cc1Cl)N1CCN(c2ccccc2[N+](=O)[O-])CC1	26.0	-0.8	-1.1	23.9	14.2	·	·
COc1ccccc1CN1C(=O)[C@@H]2Cc3c([nH]c4ccccc34)C(C)(C)N2C1=O	-7.9	-0.3	0.8	18.6	6.3	·	·
COc1cccc(/C=N/Nc2nc(Nc3ccc([N+](=O)[O-])cc3)nc(N3CCCC3)n2)c1O	30.9	7.2	7.9	15.6	19.8	·	·
Cc1ccc(CNC(=O)C2CCCN(S(=O)(=O)N3CC(C)CC(C)C3)C2)cc1 (centres undefined)	25.8	3.3	-6.2	12.8	20.9	·	·
CCCOc1ccc(C(=O)CCNC(Cc2c[nH]c3ccccc23)C(=O)O)cc1 (centres undefined)	25.5	14.0	-9.9	49.1*	73.7*	37.2*	23.0
COc1ccc(C/C(N)=N/OC(=O)c2cccc([N+](=O)[O-])c2)cc1	27.0	-0.4	-1.6	72.0*	72.6*	85.8*	67.6*
